The nature of data set [1]: Half life in tumor of RT112/luc1 cells implanted in athymic nude mouse at 5 mg/kg, iv by LC/MS/MS analysis. In kind it is ADME, organism-based, Neoplasm. More on the design: dose 5 mg/kg, route intravenous. Put shortly: (§1)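 Female athymic nude mice carried subcutaneous RT112/luc1 tumors (5×10^6 cells, 50% Matrigel; about 300–400 mm3). Dosing was either 5 mg/kg iv by tail vein in NMP/PEG200 (1:9) or 20 mg/kg oral suspension in PEG300/D5W (2:1). Groups of mice (n = 4) were sacrificed at 0.083–24 h. Plasma and tumor levels were measured by LC-MS/MS (LOQ 5 ng/mL, 10 ng/g).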

Data set [2] has as its system Tumour. Put plainly: Dose normalized AUC in tumor of RT112/luc1 cells implanted athymic nude mouse at 5 mg/kg, iv by LC/MS/MS analysis. Also on record: dose 5 mg/kg, route intravenous. In kind it is ADME, organism-based, Neoplasm. The conditions noted are these: in vivo. A digest of the protocol: as §1
The nature of data set [3]: Inhibition of LCK-B-mediated proliferation of mouse BAF3 cells transformed with Tel-kinase construct. Type of data set: cell-based. Put shortly:
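Murine BaF3 cells made IL-3-independent by a Tel-kinase fusion were grown in RPMI-1640 with 10% FBS. Cells were seeded at 4250 per well with DMSO-diluted compound and incubated 48 h at 37 °C. Viability was read by Bright-Glo luminescence.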

The subject of data set [4] is Tumour. Put plainly: Drug uptake in tumour of nude Rowett rat bearing human RT112 cells at 8.51 mg/kg, po administered as a single dose after 16 hrs by LC-MS/MS analysis. Type of data set: ADME, organism-based, Neoplasm, RT-112. Also on record: dose 8.51 mg/kg, route oral. The conditions noted are these: in vivo. A digest of the protocol: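 Nude Rowett rats bearing subcutaneous RT112 tumors (n = 4) received a single gavage of monophosphate salt at 4.25 or 8.51 mg/kg free base in acetate buffer pH 4.6/PEG300. Tumors were collected at intervals after dosing, frozen and homogenized in an equal volume of ice-cold PBS. Compound levels were measured by LC-MS/MS (LOQ 3 ng/mL).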

Data set [5] concerns Tumour. Put plainly: Dose normalized AUC in tumor of RT112/luc1 cells implanted athymic nude mouse at 20 mg/kg, po by LC/MS/MS analysis. Also on record: dose 20 mg/kg, route oral. The conditions noted are these: in vivo. In kind it is ADME, organism-based, Neoplasm. Put shortly:
as §1

A further data set concerns the target Cytochrome P450 2C19 (Homo sapiens, UniProt P33261). Put plainly: Inhibition of CYP2C19 using CEC as substrate. In kind it is ADME. A digest of the protocol:
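Human CYP450 inhibition was measured with isoform-specific fluorogenic probe substrates: CEC for 1A2 and 2C19, MFC for 2C9, AMMC for 2D6. Incubation was at 37 °C with an NADPH-regenerating system in 384-well format. Metabolite was quantified by fluorescence, and IC50 was obtained by curve fitting.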

Data set [6] deals with Serine/threonine-protein kinase N2 (Homo sapiens, UniProt Q16513). Nature of the data set: Inhibition of recombinant PKN2. A digest of the protocol:
(§2)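 Purified recombinant kinases under optimized conditions with peptide substrates. ATP was set at each kinase's Km. Phosphorylation was read by microfluidic mobility-shift separation of substrate and product; IC50 determined.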

In data set [7] the target is Tyrosine-protein kinase Yes (Homo sapiens, UniProt P07947). Put plainly: Inhibition of recombinant YES kinase. A digest of the protocol: as §2
Chain of Tyrosine-protein kinase Yes (P07947 whole entry): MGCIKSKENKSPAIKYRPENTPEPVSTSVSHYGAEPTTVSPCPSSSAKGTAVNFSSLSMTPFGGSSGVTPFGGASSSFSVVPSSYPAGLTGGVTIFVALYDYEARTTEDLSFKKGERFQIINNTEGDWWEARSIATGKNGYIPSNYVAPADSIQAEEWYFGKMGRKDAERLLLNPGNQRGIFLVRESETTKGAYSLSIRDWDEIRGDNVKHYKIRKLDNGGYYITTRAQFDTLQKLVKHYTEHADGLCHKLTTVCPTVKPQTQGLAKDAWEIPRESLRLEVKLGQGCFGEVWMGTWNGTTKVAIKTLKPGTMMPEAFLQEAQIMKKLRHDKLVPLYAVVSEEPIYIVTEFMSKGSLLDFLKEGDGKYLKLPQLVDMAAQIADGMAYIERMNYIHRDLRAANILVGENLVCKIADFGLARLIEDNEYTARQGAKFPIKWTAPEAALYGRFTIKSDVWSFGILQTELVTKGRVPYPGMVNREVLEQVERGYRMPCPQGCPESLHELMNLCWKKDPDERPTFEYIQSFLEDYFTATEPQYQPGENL
Data set [8] in a line: Apparent terminal half life in Wistar rat at 10 mg/kg, po by LC-MS/MS analysis. In kind it is ADME, organism-based. More on the design: dose 10 mg/kg, route oral. The conditions noted are these: in vivo, read-out: t1/2 lambda z (converted). A digest of the protocol:
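Female Wistar rats. IV: 5 mg/kg into the femoral vein as a solution in NMP/PEG200 (1:9, v/v). Oral: monophosphate salt at 10 mg/kg (free base equivalents) as a solution in acetic acid–acetate buffer pH 4.6/PEG300. Plasma was taken by sublingual bleeding at 0.083–24 h, from staggered groups (n = 4) or one sequentially bled group. Assayed by LC-MS/MS (LOQ 10 ng/mL); noncompartmental analysis.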

For data set [9], the target named is Serine/threonine-protein kinase PAK 2 (Homo sapiens, UniProt Q13177). Put plainly: Inhibition of recombinant PAK2. Put shortly: as §2
Chain of Serine/threonine-protein kinase PAK 2 (Q13177 whole entry): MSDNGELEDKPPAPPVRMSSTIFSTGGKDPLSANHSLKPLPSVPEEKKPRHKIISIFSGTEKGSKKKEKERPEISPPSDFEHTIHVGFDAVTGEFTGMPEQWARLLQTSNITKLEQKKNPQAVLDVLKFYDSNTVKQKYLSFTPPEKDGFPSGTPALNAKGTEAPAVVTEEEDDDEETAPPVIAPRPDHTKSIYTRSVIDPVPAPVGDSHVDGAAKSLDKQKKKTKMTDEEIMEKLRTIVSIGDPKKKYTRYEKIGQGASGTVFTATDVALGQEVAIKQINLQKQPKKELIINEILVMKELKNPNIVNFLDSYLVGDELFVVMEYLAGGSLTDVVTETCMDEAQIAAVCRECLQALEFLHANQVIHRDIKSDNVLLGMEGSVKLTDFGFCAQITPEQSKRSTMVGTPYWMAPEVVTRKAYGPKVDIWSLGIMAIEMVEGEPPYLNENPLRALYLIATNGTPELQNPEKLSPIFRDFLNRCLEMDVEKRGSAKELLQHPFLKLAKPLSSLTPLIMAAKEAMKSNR
Another data set has as its system Plasma. Nature of the data set: Dose normalized AUC in plasma of RT112/luc1 cells implanted athymic nude mouse at 5 mg/kg, iv by LC/MS/MS analysis. In kind it is ADME, organism-based. Also on record: dose 5 mg/kg, route intravenous. The conditions noted are these: in vivo. A digest of the protocol: as §1
For data set [10], the system named is Tumour. Put plainly: Cmax in tumor of RT112/luc1 cells implanted athymic nude mouse at 5 mg/kg, iv by LC/MS/MS analysis. In kind it is ADME, organism-based, Neoplasm. Also on record: dose 5 mg/kg, route intravenous. The conditions noted are these: in vivo. Put shortly:
as §1

The next data set deals with Ephrin type-B receptor 4 (Homo sapiens, UniProt P54760). Put plainly: Inhibition of recombinant EPHB4. Put shortly: (§3)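 Purified recombinant kinases under optimized conditions, with peptide substrates and ATP at each kinase's Km. Phosphorylation was read out by microfluidic mobility shift, and IC50 values were obtained.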
Data set [11] has as its target Tyrosine-protein kinase ZAP-70 (Homo sapiens, UniProt P43403). Nature of the data set: Inhibition of recombinant ZAP70. A digest of the protocol: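 Purified recombinant kinases were tested under optimized conditions with peptide substrates. ATP was set at each kinase's Km. Phosphorylation was read out by microfluidic mobility shift, and IC50 values were determined.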

The target of data set [12] is Serine/threonine-protein kinase PLK1 (Homo sapiens, UniProt P53350). Put plainly: Inhibition of recombinant PLK1. Put shortly:
as §2

Another data set concerns RT-112. Put plainly: Antiproliferative activity against human RT112 cells overexpressing wild type FGFR3 after 72 hrs. The conditions noted are these: RT-112, 72 h. In kind it is functional, cell-based. A digest of the protocol:
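Bladder cancer lines from ATCC or DSMZ were seeded in 96-well plates (RT4, RT112 at 8500 cells/well; others at 5000 cells/well) in growth medium. Compound dilutions or DMSO were added 24 h later and incubated 72 h. Cells were fixed with glutaraldehyde, stained with 0.05% methylene blue and eluted with 3% HCl, then OD650 nm was read.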

Data set [13] addresses MAP kinase-activated protein kinase 2 (Homo sapiens, UniProt P49137). Nature of the data set: Inhibition of recombinant MK2. Put shortly:
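Purified recombinant kinases with peptide substrates and ATP at each kinase's Km. Read-out was microfluidic mobility shift.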

The target in data set [14] is MAP kinase-activated protein kinase 5 (Homo sapiens, UniProt Q8IW41). Put plainly: Inhibition of recombinant MK5. Put shortly:
as §2

The nature of data set [15]: Tmax in tumor of RT112/luc1 cells implanted athymic nude mouse at 5 mg/kg, iv by LC/MS/MS analysis. In kind it is ADME, organism-based, Neoplasm. Also on record: dose 5 mg/kg, route intravenous. A digest of the protocol: (§4)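 Female athymic nude mice carrying subcutaneous RT112/luc1 tumors (ca. 300–400 mm3). Dosing was 5 mg/kg iv by tail vein in NMP/PEG200 (1:9) or 20 mg/kg by oral gavage as a suspension in PEG300/D5W (2:1). Groups (n = 4) were sacrificed from 0.083 to 24 h. Plasma and tumor were measured by LC-MS/MS (LOQ 5 ng/mL, 10 ng/g). Noncompartmental analysis used the linear trapezoidal AUC; F was calculated from dose-normalized AUC.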

Data set [16] concerns the target Tyrosine-protein kinase Lyn (Homo sapiens, UniProt P07948). Put plainly: Inhibition of recombinant LYN kinase. Put shortly: as §3
A short description of data set [17]: Volume of distribution at steady state in Wistar rat at 5 mg/kg, iv by LC-MS/MS analysis. Type of data set: ADME, organism-based. More on the design: dose 5 mg/kg, route intravenous. The conditions noted are these: in vivo, read-out: Vdss. A digest of the protocol:
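Female Wistar rats received 5 mg/kg iv into the femoral vein in NMP/PEG200 (1:9), or the monophosphate salt orally at 10 mg/kg (free base) in acetate buffer pH 4.6/PEG300. Serial sublingual plasma samples were taken from 0.083 to 24 h.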

A short description of data set [18]: Tmax in tumor of RT112/luc1 cells implanted athymic nude mouse at 20 mg/kg, po by LC/MS/MS analysis. More on the design: dose 20 mg/kg, route oral. In kind it is ADME, organism-based, Neoplasm. Put shortly:
as §4

Chain of Cytochrome P450 2C19 (P33261 whole entry, canonical isoform): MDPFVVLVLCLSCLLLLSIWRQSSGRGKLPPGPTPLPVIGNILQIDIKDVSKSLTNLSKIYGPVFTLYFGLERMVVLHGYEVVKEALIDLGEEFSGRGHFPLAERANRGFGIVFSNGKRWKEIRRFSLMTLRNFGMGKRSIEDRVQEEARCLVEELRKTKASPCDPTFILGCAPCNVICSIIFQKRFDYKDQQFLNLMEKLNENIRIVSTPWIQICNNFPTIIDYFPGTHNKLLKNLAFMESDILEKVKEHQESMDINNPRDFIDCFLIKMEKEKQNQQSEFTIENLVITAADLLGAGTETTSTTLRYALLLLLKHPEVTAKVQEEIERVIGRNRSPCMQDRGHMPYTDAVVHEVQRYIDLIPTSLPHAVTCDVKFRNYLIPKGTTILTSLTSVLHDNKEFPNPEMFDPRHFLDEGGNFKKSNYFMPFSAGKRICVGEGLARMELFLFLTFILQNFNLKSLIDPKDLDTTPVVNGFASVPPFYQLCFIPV
Chain of Serine/threonine-protein kinase N2 (Q16513 whole entry): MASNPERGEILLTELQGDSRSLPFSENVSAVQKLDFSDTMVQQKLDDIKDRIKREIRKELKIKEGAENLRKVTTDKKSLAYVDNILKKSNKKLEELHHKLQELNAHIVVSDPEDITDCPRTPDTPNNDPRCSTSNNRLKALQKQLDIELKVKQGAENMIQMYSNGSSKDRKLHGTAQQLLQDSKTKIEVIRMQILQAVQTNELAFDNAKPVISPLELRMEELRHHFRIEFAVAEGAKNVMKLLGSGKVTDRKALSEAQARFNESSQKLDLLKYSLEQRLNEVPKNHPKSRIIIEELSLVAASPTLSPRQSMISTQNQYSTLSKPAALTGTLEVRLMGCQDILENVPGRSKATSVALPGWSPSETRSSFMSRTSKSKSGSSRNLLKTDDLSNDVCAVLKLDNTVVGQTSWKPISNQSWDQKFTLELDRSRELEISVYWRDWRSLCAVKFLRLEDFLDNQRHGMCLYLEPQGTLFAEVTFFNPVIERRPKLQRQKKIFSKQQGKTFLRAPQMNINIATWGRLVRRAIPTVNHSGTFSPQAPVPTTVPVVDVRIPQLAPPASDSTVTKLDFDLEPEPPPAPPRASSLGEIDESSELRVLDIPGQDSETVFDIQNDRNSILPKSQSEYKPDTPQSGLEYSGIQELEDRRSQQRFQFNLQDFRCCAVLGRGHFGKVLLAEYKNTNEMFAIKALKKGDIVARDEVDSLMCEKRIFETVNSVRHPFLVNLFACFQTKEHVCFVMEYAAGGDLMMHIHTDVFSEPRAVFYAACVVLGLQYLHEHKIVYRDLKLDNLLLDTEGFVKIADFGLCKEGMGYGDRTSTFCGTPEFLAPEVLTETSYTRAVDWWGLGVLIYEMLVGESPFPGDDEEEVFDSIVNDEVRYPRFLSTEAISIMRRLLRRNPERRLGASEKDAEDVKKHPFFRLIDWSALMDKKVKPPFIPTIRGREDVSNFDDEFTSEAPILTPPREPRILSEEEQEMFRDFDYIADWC
Chain of Tyrosine-protein kinase Lyn (P07948 whole entry): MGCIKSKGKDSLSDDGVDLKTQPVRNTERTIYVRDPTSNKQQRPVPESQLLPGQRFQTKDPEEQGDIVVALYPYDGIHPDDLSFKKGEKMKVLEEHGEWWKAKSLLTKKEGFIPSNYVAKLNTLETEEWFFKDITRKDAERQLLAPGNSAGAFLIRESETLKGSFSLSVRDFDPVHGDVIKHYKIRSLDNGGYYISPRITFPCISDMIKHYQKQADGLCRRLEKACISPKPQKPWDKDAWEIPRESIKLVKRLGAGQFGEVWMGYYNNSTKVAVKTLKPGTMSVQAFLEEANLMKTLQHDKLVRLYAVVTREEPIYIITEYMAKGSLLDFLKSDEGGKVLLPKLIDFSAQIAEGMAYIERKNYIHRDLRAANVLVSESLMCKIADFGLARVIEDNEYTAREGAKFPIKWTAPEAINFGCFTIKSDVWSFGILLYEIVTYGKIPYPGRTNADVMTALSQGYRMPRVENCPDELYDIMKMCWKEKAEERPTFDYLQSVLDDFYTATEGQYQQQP
Chain of MAP kinase-activated protein kinase 5 (Q8IW41 whole entry): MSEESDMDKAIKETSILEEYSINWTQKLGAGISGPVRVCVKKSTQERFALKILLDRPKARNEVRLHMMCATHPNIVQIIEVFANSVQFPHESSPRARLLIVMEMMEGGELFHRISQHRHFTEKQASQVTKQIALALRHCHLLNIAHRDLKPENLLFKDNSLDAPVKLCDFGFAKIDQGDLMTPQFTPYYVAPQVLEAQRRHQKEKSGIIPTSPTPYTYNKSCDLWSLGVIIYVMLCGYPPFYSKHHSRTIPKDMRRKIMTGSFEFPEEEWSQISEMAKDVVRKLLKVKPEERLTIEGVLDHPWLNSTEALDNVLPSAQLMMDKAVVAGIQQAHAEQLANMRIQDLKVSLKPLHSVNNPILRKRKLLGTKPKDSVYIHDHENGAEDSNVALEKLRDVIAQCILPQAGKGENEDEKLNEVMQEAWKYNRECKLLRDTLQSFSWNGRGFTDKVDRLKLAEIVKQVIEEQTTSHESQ
Chain of Tyrosine-protein kinase ZAP-70 (P43403 whole entry): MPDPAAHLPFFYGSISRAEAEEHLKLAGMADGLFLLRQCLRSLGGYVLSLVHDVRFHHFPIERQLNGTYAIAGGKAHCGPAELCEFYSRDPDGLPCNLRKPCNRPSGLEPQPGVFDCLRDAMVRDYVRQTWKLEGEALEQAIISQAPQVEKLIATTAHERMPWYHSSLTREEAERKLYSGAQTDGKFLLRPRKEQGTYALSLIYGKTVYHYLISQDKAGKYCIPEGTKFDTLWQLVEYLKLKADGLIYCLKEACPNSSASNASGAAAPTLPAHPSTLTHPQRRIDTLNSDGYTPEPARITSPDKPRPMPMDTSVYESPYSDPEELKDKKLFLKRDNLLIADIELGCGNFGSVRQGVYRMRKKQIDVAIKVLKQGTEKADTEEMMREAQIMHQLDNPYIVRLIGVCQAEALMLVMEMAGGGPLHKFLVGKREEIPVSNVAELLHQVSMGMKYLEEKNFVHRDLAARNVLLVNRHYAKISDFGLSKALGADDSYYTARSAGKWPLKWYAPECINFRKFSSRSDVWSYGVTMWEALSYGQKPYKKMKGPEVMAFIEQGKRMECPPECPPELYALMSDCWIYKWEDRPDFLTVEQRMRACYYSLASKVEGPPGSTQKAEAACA
Chain of Serine/threonine-protein kinase PLK1 (P53350 whole entry): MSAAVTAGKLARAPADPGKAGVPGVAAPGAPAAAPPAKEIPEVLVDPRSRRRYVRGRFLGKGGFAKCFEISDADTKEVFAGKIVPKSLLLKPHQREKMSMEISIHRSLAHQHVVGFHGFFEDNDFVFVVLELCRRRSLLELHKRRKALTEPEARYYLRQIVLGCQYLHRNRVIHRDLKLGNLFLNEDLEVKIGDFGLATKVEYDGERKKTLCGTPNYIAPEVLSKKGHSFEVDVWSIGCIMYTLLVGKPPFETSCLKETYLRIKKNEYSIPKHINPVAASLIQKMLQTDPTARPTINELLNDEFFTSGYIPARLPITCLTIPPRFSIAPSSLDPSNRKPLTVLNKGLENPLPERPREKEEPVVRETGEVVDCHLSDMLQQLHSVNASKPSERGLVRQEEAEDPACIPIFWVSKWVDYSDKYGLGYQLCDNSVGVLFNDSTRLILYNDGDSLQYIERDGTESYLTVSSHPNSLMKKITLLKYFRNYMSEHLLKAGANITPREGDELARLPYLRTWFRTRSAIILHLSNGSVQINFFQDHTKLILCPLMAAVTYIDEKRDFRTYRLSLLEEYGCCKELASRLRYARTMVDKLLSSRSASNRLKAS

On to `CCN1CCN(c2ccc(Nc3cc(N(C)C(=O)Nc4c(Cl)c(OC)cc(OC)c4Cl)ncn3)cc2)CC1.O=P(O)(O)O` [INFIGRATINIB PHOSPHATE], for which the results for the half-life in data set [1] and in data set [8] were 6.7 h and 4.8 h, respectively. Also, the AUC/dose in the data set with Tumour [2] was found to be 4.8 nmol·h/g; in the data set on Tumour [5], 1.85 nmol·h/g; with Plasma, 0.6 µM·h. Also, the IC50 in data set [3] was 2.48 µM; at Cytochrome P450 2C19, greater than 10 µM; in data set [6], greater than 10 µM; in data set [7] it was 1.1 µM; in data set [9], greater than 10 µM; at Ephrin type-B receptor 4, greater than 10 µM. In addition, the half-inhibitory concentration (IC50) was greater than 10 µM in [11]; greater than 10 µM in data set [12]; 0.005 µM in the data set with RT-112; greater than 10 µM in [13]; greater than 10 µM in [14]; 0.3 µM in data set [16]. In addition, in the data set with Tumour [4], the Drug uptake came out at 0.62 nmol/g. The molecule also came in with a Cmax in the data set on Tumour [10] of 1.68 nmol/g. Besides, the results for the time of peak concentration (Tmax) in data set [15] and in data set [18] were 2 h and 8 h, respectively. Besides, in data set [17], the Vd stood at 9.6 L/kg.

Values taken from ChEMBL document CHEMBL1833940, “Discovery of 3-(2,6-dichloro-3,5-dimethoxy-phenyl)-1-{6-[4-(4-ethyl-piperazin-1-yl)-phenylamino]-pyrimidin-4-yl}-1-methyl-urea (NVP-BGJ398), a potent and selective inhibitor of the fibroblast growth factor receptor family of receptor tyrosine kinase” (J Med Chem, 2011).
